This note sets out measurements from ChEMBL document CHEMBL1158134, “Low-abundance kutznerides from Kutzneria sp. 744” (2006).

For one test, the system named is Drechslera. The test is described as follows: Antimicrobial activity against Drechslera sorokiniana at 27 to 28 degC after 48 hrs in dark. Format: functional. The method in brief:
(§1)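 MIC by microtiter bioassay scoring inhibition of spore germination or cell growth. Compounds in MeOH were dried in the wells, then 100 µL of spore or cell suspension (10^4 spores/mL or cells/mL) in appropriate medium was added. The top concentration tested was 230 to 590 µM. Controls were untreated suspension and sterile medium. Growth was scored visually on a 0–3 scale. Run in triplicate, repeated once.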

Test [1] has as its system Pectobacterium carotovorum. The test is described as follows: Antimicrobial activity against Erwinia carotovora at 27 to 28 degC after 24 hrs in dark. Format: functional. The method in brief: as §1
A further test deals with Fusarium culmorum. The test is described as follows: Antimicrobial activity against Fusarium culmorum at 27 to 28 degC after 72 hrs in dark. It is filed as functional. The method in brief:
as §1

For the next test, the system named is Staphylococcus aureus. The test is described as follows: Antimicrobial activity against Staphylococcus aureus at 37 degC after 24 hrs in dark. Format: functional. The essentials:
as §1

Test [2] concerns Pseudomonas savastanoi pv. savastanoi. The test is described as follows: Antimicrobial activity against Pseudomonas savastanoi pv. savastanoi up to 590 uM at 27 to 28 degC after 24 hrs in dark. It is filed as functional, organism-based. The essentials:
as §1

A further test has as its system Aspergillus fumigatus. The test is described as follows: Antimicrobial activity against Aspergillus fumigatus up to 590 uM at 27 to 28 degC after 96 hrs in dark. It is filed as functional, organism-based. The essentials: as §1
For the next test, the system named is Candida albicans. The test is described as follows: Antimicrobial activity against Candida albicans up to 590 uM at 37 degC after 24 hrs in dark. Format: functional, organism-based. The method in brief: as §1

≈ marks a conversion by molar mass, not a printed value. Calls of active or inactive are those of the source.

The MIC is the smallest concentration in the dilution series that meets the test's criterion for growth inhibition. Lower therefore signals greater potency. On to `COC[C@@H]1NC(=O)[C@@H]2CCC=NN2C(=O)[C@H](C(C)(C)C)OC(=O)[C@@H](C2(C)CC2)NC(=O)[C@@H]2C[C@@]3(O)c4ccc(Cl)c(Cl)c4N[C@H]3N2C(=O)[C@@H]([C@@H](O)CC(=O)O)NC1=O` [KUTZNERIDE 9], for which the MIC in the test on Drechslera is over 230 µM; in test [1], 230 µM (≈ 196 µg/mL); with Fusarium culmorum, over 230 µM; in the test with Staphylococcus aureus it was 60 µM (≈ 51.2 µg/mL).
Consider `COC[C@@H]1NC(=O)[C@@H]2CCCNN2C(=O)[C@H](C(C)(C)C)OC(=O)[C@@H](C2(C)CC2)NC(=O)[C@@H]2C[C@@]3(O)c4ccc(Cl)c(Cl)c4N[C@H]3N2C(=O)[C@@H]([C@H](O)CC(=O)O)NC1=O` [KUTZNERIDE 3], for which the MIC against Drechslera was determined as 260 µM (≈ 222 µg/mL); in test [1], 12 µM (≈ 10.3 µg/mL); in the test with Fusarium culmorum it was 260 µM (≈ 222 µg/mL); in the test with Staphylococcus aureus it was 9 µM (≈ 7.69 µg/mL). In addition, the outcome (in test [2]; in the test on Aspergillus fumigatus; in the test with Candida albicans) was inactive.
For the molecule `COC[C@@H]1NC(=O)[C@@H]2C[C@@H](Cl)CNN2C(=O)[C@H](C(C)(C)C)OC(=O)[C@@H](C2(C)CC2)NC(=O)[C@@H]2C[C@@]3(O)c4ccc(Cl)c(Cl)c4N[C@H]3N2C(=O)[C@@H]([C@@H](O)CC(=O)O)NC1=O` [KUTZNERIDE 2], the MIC in the test with Drechslera is 110 µM (≈ 97.8 µg/mL); in test [1] it was 6 µM (≈ 5.34 µg/mL); with Fusarium culmorum it was 70 µM (≈ 62.2 µg/mL); with Staphylococcus aureus it was 6 µM (≈ 5.34 µg/mL). Besides, the outcome (in test [2]; in the test on Aspergillus fumigatus; with Candida albicans) was inactive.
`COC[C@@H]1NC(=O)[C@@H]2CCCNN2C(=O)[C@H](C(C)(C)C)OC(=O)[C@@H](C2(C)CC2)NC(=O)[C@@H]2C[C@@]3(O)c4ccc(Cl)c(Cl)c4N[C@H]3N2C(=O)[C@@H]([C@@H](O)CC(=O)O)NC1=O` [KUTZNERIDE 1]: the MIC against Drechslera stood at 230 µM (≈ 197 µg/mL); in test [1], 60 µM (≈ 51.3 µg/mL); in the test on Fusarium culmorum, 210 µM (≈ 179 µg/mL); against Staphylococcus aureus, 12 µM (≈ 10.3 µg/mL). Besides, the outcome (in test [2]; in the test with Aspergillus fumigatus; in the test with Candida albicans) was inactive.
With `COC[C@@H]1NC(=O)[C@@H]2CCC=NN2C(=O)[C@H](C(C)(C)C)OC(=O)[C@@H](C2(C)CC2)NC(=O)[C@@H]2C[C@@]3(O)c4ccc(Cl)c(Cl)c4N[C@H]3N2C(=O)[C@@H]([C@H](O)CC(=O)O)NC1=O` [KUTZNERIDE 4], the MIC was over 590 µM in the test on Drechslera, 120 µM (≈ 102 µg/mL) in test [1], over 590 µM with Fusarium culmorum and 140 µM (≈ 119 µg/mL) against Staphylococcus aureus. Moreover, the outcome (in test [2]; in the test on Aspergillus fumigatus; in the test with Candida albicans) was inactive.
As to `COC[C@@H]1NC(=O)[C@@H]2CCCNN2C(=O)[C@H](C(C)C)OC(=O)[C@@H](C2(C)CC2)NC(=O)[C@@H]2C[C@@]3(O)c4ccc(Cl)c(Cl)c4N[C@H]3N2C(=O)[C@@H]([C@H](O)CC(=O)O)NC1=O` [KUTZNERIDE 5], the minimum inhibitory concentration (MIC) with Drechslera is over 240 µM; in test [1] it was 120 µM (≈ 101 µg/mL); in the test on Fusarium culmorum, over 240 µM; against Staphylococcus aureus, 120 µM (≈ 101 µg/mL).
Consider `C[C@@H]1[C@H](O)[C@@H](C)/C=C/C=C/C=C/C=C/C=C/C=C/C=C/[C@H](O[C@@H]2O[C@H](C)[C@@H](O)[C@H](N)[C@@H]2O)C[C@@H]2O[C@](O)(C[C@@H](O)C[C@@H](O)[C@H](O)CC[C@@H](O)C[C@@H](O)CC(=O)O[C@H]1C)C[C@H](O)[C@H]2C(=O)O` [AMPHOTERICIN B], for which the minimal inhibitory concentration (MIC) against Drechslera amounted to 4 µM (≈ 3.7 µg/mL); in the test on Fusarium culmorum it was 40 µM (≈ 37 µg/mL).
Regarding `COC[C@@H]1NC(=O)[C@@H]2CCCNN2C(=O)[C@H](C(C)C)OC(=O)[C@@H](C2(C)CC2)NC(=O)[C@@H]2C[C@@]3(O)c4ccc(Cl)c(Cl)c4N[C@H]3N2C(=O)[C@@H]([C@@H](O)CC(=O)O)NC1=O` [KUTZNERIDE 7], the MIC against Drechslera is over 420 µM; in test [1] it was 180 µM (≈ 151 µg/mL); against Fusarium culmorum, over 420 µM; against Staphylococcus aureus, 120 µM (≈ 101 µg/mL).
In the test on Staphylococcus aureus, `CN[C@@H]1[C@H](O[C@H]2[C@H](O[C@H]3[C@H](O)[C@@H](O)[C@H](N=C(N)N)[C@@H](O)[C@@H]3N=C(N)N)O[C@@H](C)[C@]2(O)C=O)O[C@@H](CO)[C@H](O)[C@H]1O` [STREPTOMYCIN] returned an MIC of 17 µM (≈ 9.89 µg/mL).
Consider `COC[C@@H]1NC(=O)[C@@H]2C[C@@H](Cl)CNN2C(=O)[C@H](C(C)(C)C)OC(=O)[C@@H](C2(C)CC2)NC(=O)[C@@H]2C[C@@]3(O)c4ccc(Cl)c(Cl)c4N[C@H]3N2C(=O)[C@@H]([C@H](O)CC(=O)O)NC1=O` [KUTZNERIDE 8], for which the MIC was found to be 230 µM (≈ 205 µg/mL) in the test with Drechslera, 6 µM (≈ 5.34 µg/mL) in test [1], 110 µM (≈ 97.8 µg/mL) against Fusarium culmorum and 6 µM (≈ 5.34 µg/mL) with Staphylococcus aureus.
Consider `COC[C@@H]1NC(=O)[C@@H]2C[C@@H](O)C=NN2C(=O)[C@H](C(C)(C)C)OC(=O)[C@@H](C2(C)CC2)NC(=O)[C@@H]2C[C@@]3(O)c4ccc(Cl)c(Cl)c4N[C@H]3N2C(=O)[C@@H]([C@H](O)CC(=O)O)NC1=O` [KUTZNERIDE 6], for which the MIC in the test on Drechslera is over 400 µM; in test [1] it was over 230 µM; in the test with Fusarium culmorum, over 230 µM; with Staphylococcus aureus, over 230 µM.
